The subject of this assay is Vesicular stomatitis virus. The experiment in a line: Antiviral activity against pseudotype VSV harbouring glycoprotein infected human 293T/ACE2 cells assessed as inhibition of viral infection measured after 48 hrs by luciferase reporter gene assay. Format: functional, organism-based. The essentials: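 293T-ACE2 cells (20,000/well) were seeded and treated 24 h later with graded compound concentrations mixed with pseudovirus supernatant, then incubated 48 h. The HIV-based pseudovirus (pNL4-3.Luc.R-E-) carried SARS-CoV-2 S or VSV-G and was made by co-transfecting HEK293T cells; supernatant was harvested at 48 h and filtered (0.45 µm). Read-out was luciferase activity in cell lysates. Sal-C was the positive control.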

The values below come from ChEMBL document CHEMBL4811231, “Discovery and structural optimization of 3-O-β-chacotriosyl oleanane-type triterpenoids as potent entry inhibitors of SARS-CoV-2 virus infections” (Eur J Med Chem, 2021).

The source made the active and inactive calls. The rule behind the calls is not given here.

As to `C[C@@H]1O[C@@H](O[C@H]2[C@H](O[C@H]3CC[C@]4(C)[C@H]5CC=C6[C@@H]7CC(C)(C)CC[C@]7(C(=O)NCc7ccccc7)CC[C@@]6(C)[C@]5(C)CC[C@H]4C3(C)C)O[C@H](CO)[C@@H](O[C@@H]3O[C@@H](C)[C@H](O)[C@@H](O)[C@H]3O)[C@@H]2O)[C@H](O)[C@H](O)[C@H]1O`, the inhibition entry was “inactive”.

Consider `C[C@@H]1O[C@@H](O[C@H]2[C@H](O[C@H]3CC[C@]4(C)[C@H]5CC=C6[C@@H]7CC(C)(C)CC[C@]7(C(=O)NCc7ccccc7F)CC[C@@]6(C)[C@]5(C)CC[C@H]4C3(C)C)O[C@H](CO)[C@@H](O[C@@H]3O[C@@H](C)[C@H](O)[C@@H](O)[C@H]3O)[C@@H]2O)[C@H](O)[C@H](O)[C@H]1O`, for which the inhibition result was “inactive”.

For the molecule `COc1ccccc1NC(=O)[C@]12CCC(C)(C)C[C@H]1C1=CC[C@@H]3[C@@]4(C)CC[C@H](O[C@@H]5O[C@H](CO)[C@@H](O[C@@H]6O[C@@H](C)[C@H](O)[C@@H](O)[C@H]6O)[C@H](O)[C@H]5O[C@@H]5O[C@@H](C)[C@H](O)[C@@H](O)[C@H]5O)C(C)(C)[C@@H]4CC[C@@]3(C)[C@]1(C)CC2`, the inhibition entry was “inactive”.

As for `C[C@@H]1O[C@@H](O[C@H]2[C@H](O[C@H]3CC[C@]4(C)[C@H]5CC=C6[C@@H]7CC(C)(C)CC[C@]7(C(=O)NCc7cccs7)CC[C@@]6(C)[C@]5(C)CC[C@H]4C3(C)C)O[C@H](CO)[C@@H](O[C@@H]3O[C@@H](C)[C@H](O)[C@@H](O)[C@H]3O)[C@@H]2O)[C@H](O)[C@H](O)[C@H]1O`, the inhibition result is “inactive”.
